Test [1] deals with T1, Toll-like receptor 8 (Homo sapiens, UniProt Q9NR97).
T1 sequence (Q9NR97 whole entry): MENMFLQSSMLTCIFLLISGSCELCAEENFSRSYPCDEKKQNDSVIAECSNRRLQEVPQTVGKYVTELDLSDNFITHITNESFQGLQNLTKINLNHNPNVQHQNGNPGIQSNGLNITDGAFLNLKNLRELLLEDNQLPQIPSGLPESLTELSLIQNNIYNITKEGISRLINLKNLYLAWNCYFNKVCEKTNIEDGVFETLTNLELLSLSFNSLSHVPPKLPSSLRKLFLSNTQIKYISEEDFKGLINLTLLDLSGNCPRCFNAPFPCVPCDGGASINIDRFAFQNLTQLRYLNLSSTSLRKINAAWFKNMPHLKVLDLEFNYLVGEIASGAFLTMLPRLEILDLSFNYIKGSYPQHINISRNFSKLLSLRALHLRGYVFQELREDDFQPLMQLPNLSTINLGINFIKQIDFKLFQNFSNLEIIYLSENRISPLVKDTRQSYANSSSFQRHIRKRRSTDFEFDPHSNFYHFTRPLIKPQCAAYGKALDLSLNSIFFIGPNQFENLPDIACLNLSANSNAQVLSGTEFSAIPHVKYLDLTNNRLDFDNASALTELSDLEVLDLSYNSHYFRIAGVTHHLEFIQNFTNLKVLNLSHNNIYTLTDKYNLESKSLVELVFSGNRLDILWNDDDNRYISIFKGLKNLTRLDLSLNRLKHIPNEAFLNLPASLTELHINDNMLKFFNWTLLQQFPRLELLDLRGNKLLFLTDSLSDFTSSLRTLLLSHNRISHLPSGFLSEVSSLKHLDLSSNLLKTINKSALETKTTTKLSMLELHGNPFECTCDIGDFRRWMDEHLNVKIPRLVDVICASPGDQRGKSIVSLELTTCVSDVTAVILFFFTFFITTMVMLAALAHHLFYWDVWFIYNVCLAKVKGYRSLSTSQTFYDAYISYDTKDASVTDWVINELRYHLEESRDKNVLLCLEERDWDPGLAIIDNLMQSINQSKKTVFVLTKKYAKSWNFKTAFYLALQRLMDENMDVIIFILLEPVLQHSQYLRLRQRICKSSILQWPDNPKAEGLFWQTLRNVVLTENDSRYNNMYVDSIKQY
As to the kind of experiment: Agonist activity at human TLR8 expressed in HEK293 cells assessed as induction of NF-kappaB activity by secreted alkaline phosphatase reporter gene assay. Format: cell-based. The method, boiled down: (§1)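 HEK293 reporter lines stably co-transfected with the respective human TLR and an NF-κB/AP-1-driven secreted alkaline phosphatase gene, kept in selection medium. About 10^5 cells/ml were incubated with graded concentrations of stimuli. Supernatant sAP was read spectrophotometrically at 620 nm using a chromogenic substrate in detection medium. EC50 was taken as the arithmetic mean of quadruplicate samples.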
On the technique in general: Reporter assays use an easily measured gene product as a stand-in for the process of interest.

Test [2] has as its target Toll-like receptor 3 (Homo sapiens) (UniProt O15455). As to the kind of experiment: Agonist activity at human TLR3 expressed in HEK293 cells assessed as induction of NF-kappaB activity by secreted alkaline phosphatase reporter gene assay. The format is cell-based. The procedure, abridged: as §1
For test [3], the target named is Toll-like receptor 5 (Homo sapiens) (UniProt O60602). Kind of test: Agonist activity at human TLR5 expressed in HEK293 cells assessed as induction of NF-kappaB activity by secreted alkaline phosphatase reporter gene assay. The format is cell-based. The procedure, abridged:
as §1

For test [4], the target named is T2, Toll-like receptor 9 (Homo sapiens) (UniProt Q9NR96).
T2 sequence (whole entry): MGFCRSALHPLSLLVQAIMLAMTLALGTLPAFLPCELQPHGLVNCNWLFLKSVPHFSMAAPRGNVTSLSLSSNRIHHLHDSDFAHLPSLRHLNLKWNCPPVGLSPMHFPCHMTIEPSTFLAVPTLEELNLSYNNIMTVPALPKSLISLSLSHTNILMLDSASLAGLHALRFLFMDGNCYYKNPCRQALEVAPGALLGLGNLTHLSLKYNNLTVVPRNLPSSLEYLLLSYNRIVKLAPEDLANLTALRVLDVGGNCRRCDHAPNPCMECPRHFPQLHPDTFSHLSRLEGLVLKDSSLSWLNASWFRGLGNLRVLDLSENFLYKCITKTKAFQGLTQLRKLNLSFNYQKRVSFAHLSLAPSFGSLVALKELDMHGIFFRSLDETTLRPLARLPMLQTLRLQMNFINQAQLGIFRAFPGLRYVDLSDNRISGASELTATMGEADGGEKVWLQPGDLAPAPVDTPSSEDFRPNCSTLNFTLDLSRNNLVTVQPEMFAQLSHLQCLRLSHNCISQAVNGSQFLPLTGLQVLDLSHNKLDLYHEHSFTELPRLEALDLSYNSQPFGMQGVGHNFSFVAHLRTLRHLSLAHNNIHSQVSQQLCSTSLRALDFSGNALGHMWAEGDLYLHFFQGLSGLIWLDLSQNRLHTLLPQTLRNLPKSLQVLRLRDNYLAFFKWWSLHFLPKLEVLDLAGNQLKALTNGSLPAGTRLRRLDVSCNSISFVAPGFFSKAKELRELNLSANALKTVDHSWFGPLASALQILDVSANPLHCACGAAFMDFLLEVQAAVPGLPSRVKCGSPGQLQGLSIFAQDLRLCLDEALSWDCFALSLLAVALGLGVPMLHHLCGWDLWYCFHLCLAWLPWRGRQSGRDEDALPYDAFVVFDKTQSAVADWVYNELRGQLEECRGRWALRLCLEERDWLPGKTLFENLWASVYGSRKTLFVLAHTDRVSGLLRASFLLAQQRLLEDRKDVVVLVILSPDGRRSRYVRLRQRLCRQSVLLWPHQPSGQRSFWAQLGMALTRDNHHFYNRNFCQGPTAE
Kind of test: Agonist activity at human TLR9 expressed in HEK293 cells assessed as induction of NF-kappaB activity by secreted alkaline phosphatase reporter gene assay. The format is cell-based. The procedure, abridged: as §1

The target of test [5] is T3, Toll-like receptor 8 (Homo sapiens) (UniProt Q9NR97).
T3 sequence (whole entry): T1 sequence (Q9NR97 whole entry)
Kind of test: (§2) Agonist activity at TLR8 in human PBMC assessed as increase in TNF-alpha production after 16 hrs by immunoassay. The method, boiled down: (§3)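 Freshly isolated human PBMC from venipuncture blood (informed consent), 10^5 cells/well, stimulated 16 h with graded concentrations of compound. Supernatants collected by centrifugation and cytokines quantified in duplicate with a multiplexed cytokine/chemokine magnetic bead array.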

The target of test [6] is T3, Toll-like receptor 8 (Homo sapiens). Kind of test: Agonist activity at TLR8 in human PBMC assessed as induction of IL-8 levels after 16 hrs by immunoassay. The procedure, abridged: as §3
For test [7] the target is unchanged. Kind of test: Agonist activity at TLR8 in human monocytes assessed as upregulation of CD80 after 16 hrs by flow cytometry. Format: cell-based. The method, boiled down: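 Heparin-anticoagulated healthy-donor whole blood added to serial compound dilutions, 37 °C for 16 h, DMSO negative control. Stained with CD14-FITC, CD40-APC, CD80-PE-Cy7 and CD86-V450 (2.5 µg each, 4 °C, dark, 60 min). Erythrocytes lysed, leukocytes fixed, washed, then flow cytometry on 200,000 gated events. Monocytes gated as CD14+, CD80 read as MFI, means of duplicates.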
Background: A flow cytometer gives signals particle by particle.

The target is the same in test [8]. Kind of test: Agonist activity at TLR8 in human PBMC assessed as Th1-biased stimulatory activity measured as IL-12 release after 16 hrs by immunoassay. The method, boiled down: as §3
Test [9] deals with T1, Toll-like receptor 8. The test is described as §2. The procedure, abridged:
as §3

The structures appear in SMILES notation. Activity calls are given as the source filed them. The calls are words filed in the database; no cut-off is given here.

Chain of Toll-like receptor 3 (Homo sapiens) (O15455 whole entry): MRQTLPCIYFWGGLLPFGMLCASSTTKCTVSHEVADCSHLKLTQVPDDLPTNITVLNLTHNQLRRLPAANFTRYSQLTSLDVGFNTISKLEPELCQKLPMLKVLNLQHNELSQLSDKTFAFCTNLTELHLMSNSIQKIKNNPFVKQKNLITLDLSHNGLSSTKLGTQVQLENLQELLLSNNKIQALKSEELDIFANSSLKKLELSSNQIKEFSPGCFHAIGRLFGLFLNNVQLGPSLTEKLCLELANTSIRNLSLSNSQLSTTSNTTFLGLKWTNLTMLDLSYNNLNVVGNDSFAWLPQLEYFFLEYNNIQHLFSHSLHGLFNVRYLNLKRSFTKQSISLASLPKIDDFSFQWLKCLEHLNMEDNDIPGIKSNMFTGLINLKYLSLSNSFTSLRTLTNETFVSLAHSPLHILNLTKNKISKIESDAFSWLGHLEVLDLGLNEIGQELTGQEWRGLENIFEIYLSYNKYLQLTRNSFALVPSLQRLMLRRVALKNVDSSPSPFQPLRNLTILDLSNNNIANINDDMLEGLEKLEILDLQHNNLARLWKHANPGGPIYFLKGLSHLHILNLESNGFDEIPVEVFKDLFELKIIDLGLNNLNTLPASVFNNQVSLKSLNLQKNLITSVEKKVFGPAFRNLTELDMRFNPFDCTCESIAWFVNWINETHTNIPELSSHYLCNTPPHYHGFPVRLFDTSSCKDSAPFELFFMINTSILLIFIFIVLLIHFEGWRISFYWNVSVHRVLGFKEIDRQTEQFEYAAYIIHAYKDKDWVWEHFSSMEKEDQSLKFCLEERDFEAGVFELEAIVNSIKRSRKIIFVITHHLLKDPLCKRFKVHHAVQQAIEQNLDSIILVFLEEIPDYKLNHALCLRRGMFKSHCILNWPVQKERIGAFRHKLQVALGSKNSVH
Chain of Toll-like receptor 5 (Homo sapiens) (O60602 whole entry): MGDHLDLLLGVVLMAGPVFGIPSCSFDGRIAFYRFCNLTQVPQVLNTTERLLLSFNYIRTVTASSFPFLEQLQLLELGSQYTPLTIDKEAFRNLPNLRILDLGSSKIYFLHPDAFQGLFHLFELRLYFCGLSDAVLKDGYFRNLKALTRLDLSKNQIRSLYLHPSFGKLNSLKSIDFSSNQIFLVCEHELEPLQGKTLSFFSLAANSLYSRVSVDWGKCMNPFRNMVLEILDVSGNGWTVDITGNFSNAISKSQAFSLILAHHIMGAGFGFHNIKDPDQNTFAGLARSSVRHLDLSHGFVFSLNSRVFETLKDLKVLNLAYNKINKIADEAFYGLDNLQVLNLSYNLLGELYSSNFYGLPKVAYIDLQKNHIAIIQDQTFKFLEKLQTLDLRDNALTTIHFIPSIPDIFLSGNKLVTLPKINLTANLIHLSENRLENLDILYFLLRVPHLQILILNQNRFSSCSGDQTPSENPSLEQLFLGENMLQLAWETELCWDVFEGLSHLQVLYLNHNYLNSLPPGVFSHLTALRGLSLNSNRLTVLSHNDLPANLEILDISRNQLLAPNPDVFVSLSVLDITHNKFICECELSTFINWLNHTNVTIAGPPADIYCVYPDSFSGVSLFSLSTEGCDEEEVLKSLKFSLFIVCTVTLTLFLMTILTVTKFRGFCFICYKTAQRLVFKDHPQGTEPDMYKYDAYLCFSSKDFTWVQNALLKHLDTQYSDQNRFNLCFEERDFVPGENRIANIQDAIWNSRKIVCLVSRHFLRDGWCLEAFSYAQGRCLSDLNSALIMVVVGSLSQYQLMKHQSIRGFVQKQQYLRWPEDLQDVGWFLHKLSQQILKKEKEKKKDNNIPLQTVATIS

Usually EC50 stands for the concentration needed to bring the measured effect to its halfway point. Regarding `CCCCCn1c(N)nc2c(C)cccc21`, the EC50 on Toll-like receptor 8 [1] was determined as 1.8 µM. In addition, the result in test [2], in test [3] and in test [4] was inactive. For the same molecule, the result in [5] and in test [6] was Active. Besides, the Activity in [7] was 14 µM.

As to `CCCCNc1nc(N)nc(-c2ccccc2)c1CCCCN`, the outcome in test [2], in [3], in test [4], in test [5], in [8] and in test [6] was inactive.

With `CCCCNc1nc(N)nc(C)c1CCCCN`, the EC50 stood at 0.3 µM at Toll-like receptor 8 [1] and 9.26 µM at Toll-like receptor 8 [9]. In addition, the result in [2], in test [3], in [4] and in test [6] was inactive. Besides, in test [8], the outcome was Active. Moreover, the Activity in test [7] was 1.5 µM.

`CCCCNc1nc(N)nc(C)c1I`: the EC50 on Toll-like receptor 8 [1] was found to be 1.64 µM. Besides, the result in test [2], in test [3] and in test [4] was inactive. In addition, the result in test [5], in [8] and in test [6] was Active. Besides, in [7], the Activity worked out at 5 µM.

On to `CCCCNc1cc(-c2ccccc2)nc(N)n1`, for which, at Toll-like receptor 8 [1], the EC50 was determined as 6.7 µM. Also, the result in test [2], in [3], in test [4], in test [5], in test [8] and in [6] was inactive.

(Values after ChEMBL document CHEMBL4428062, “Human Toll-like Receptor (TLR) 8-Specific Agonistic Activity in Substituted Pyrimidine-2,4-diamines” (J Med Chem, 2016).)
